Test results published in ChEMBL document CHEMBL4257585, “Structure-Activity Relationships of Photoswitchable Diarylethene-Based β-Hairpin Peptides as Membranolytic Antimicrobial and Anticancer Agents” (J Med Chem, 2018).
Values after ≈ are worked out from the molar mass of the structure shown. Non-standard residues stand in square brackets, D forms with d. Residues, ends and D or L forms follow the SMILES beside them. Orn = NCCC[C@H](N)C(=O)O

Experiments:
[1] = tested on: Escherichia coli; experiment: Antimicrobial activity against Escherichia coli DSM 1103 after 22 hrs by resazurin dye based spectrophotometry; format: functional; settings: DSM 1103, 22 h
Outline: (§1)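 2-fold broth microdilution in Mueller–Hinton medium; peptide stocks 1024 μg/mL in 50% ethanol. Exponential-phase cultures diluted to OD550 0.2, then 1:100 (B. subtilis) or 1:1000 (E. coli), giving 5 × 10^5 CFU/mL per well. Incubated 22 h, 37 °C, static; then resazurin (0.2 mg/mL solution) added for 2 h at 37 °C, read visually and spectrophotometrically. Tested in both photoforms.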

[2] = Therapeutic index, ratio of HC50 for human RBC to MIC for Bacillus subtilis DSM 347; format: toxicity; settings: human red blood cells versus Bacillus subtilis DSM 347
Outline: (§2)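 Ratio of HC50 (RBC) to HeLa IC50 or to MIC against B. subtilis or E. coli; values measured in mg/mL and recalculated to μM, 2-fold dilution without curve fitting, accuracy within a factor of 2.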

[3] = Selective ratio of HC50 for human RBC to IC50 for human HeLa cells; format: toxicity; settings: human red blood cells versus HeLa cells; outline: as §2
[4] = tested on: HeLa; experiment: Cytotoxicity against human HeLa cells assessed as reduction in cell viability after 24 hrs by MTT assay; format: functional, cell-based
Outline: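 HeLa cells seeded at about 5 × 10^4 cells/mL in DMEM with 10% FBS, 2 mM glutamine, gentamicin; 24 h adaptation (37 °C, 5% CO2), then 24 h peptide exposure. MTT 4 h, formazan in DMSO read at 570 nm. 2-fold series 256–0.5 (open) or 512–1 μg/mL (closed), four repetitions; IC50 extrapolated from killing curves. Closed form handled in dim light.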

[5] = tested on: Bacillus subtilis; experiment: Antimicrobial activity against Bacillus subtilis DSM 347 after 22 hrs by resazurin dye based spectrophotometry; format: functional; settings: DSM 347, 22 h; outline: as §1
[6] = Hemolytic activity against human RBC assessed as hemolysis after 30 mins by colorimetric method; format: ADME, cell-based, Erythrocyte; settings: human red blood cells (erythrocytes)
Outline: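 Human erythrocytes washed twice in isotonic 172 mM Tris-HCl, pH 7.6; peptides dissolved in DMSO, diluted in buffer, two independent 10-step 2-fold series from 256 or 192 μg/mL. HC50 extrapolated as 50% hemolysis concentration.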

[7] = Therapeutic index, ratio of HC50 for human RBC to MIC for Escherichia coli DSM 1103; format: toxicity; settings: human red blood cells versus Escherichia coli DSM 1103; outline: as §2

Row | Compound | MIC [1] [µM] | selectivity ratio [2] | selectivity ratio [3] | IC50 [4] [µM] | MIC [5] [µM] | HC50 at 0.5 h [6] [µM] | selectivity ratio [7]
1 | CC[C@H](C)[C@@H]1NC(=O)c2cc(c(C)s2)C2=C(CCC2)c2cc(sc2C)C(=O)[C@H]2CCCN2C(=O)[C@H]([C@@H](C)CC)NC(=O)[C@H](CCCN)NC(=O)[C@H](CC(C)C)NC(=O)[C@H](CC(C)C)N(C)C(=O)[C@@H](Cc2ccccc2)NC(=O)[C@H]([C@@H](C)CC)NC(=O)[C@H](CCCN)NC1=O | 96 (≈ 129 µg/mL) | 1.5 | 1 | 3 | 2 (≈ 2.68 µg/mL) | 3 | 
2 | Cc1sc2cc1C1=C(CCC1)c1cc(sc1C)C(=O)[C@H]1CCCN1C(=O)[C@H](C(C)C)NC(=O)[C@H](CCCN)NC(=O)[C@H]([C@H](O)C(C)C)NC(=O)[C@@H]1CCCN1C(=O)[C@@H](Cc1ccccc1)NC(=O)[C@H](C(C)C)NC(=O)[C@H](CCCN)NC(=O)[C@H]([C@H](O)C(C)C)NC2=O | 98 (≈ 129 µg/mL) | 53.3 | 2.6 | 61 | 3 (≈ 3.94 µg/mL) | 160 | 1.6
3 | CCCCN1C(=O)[C@@H](Cc2ccccc2)NC(=O)[C@H](CC(C)C)NC(=O)[C@H](CCCN)NC(=O)[C@H]([C@@H](C)CC)NC(=O)C2=CC3=C4CCCC4=C4C=C(S[C@]4(C)[C@@]3(C)S2)C(=O)[C@H]2CCCN2C(=O)[C@H](CC(C)C)NC(=O)[C@H](CCCN)NC(=O)[C@H]([C@@H](C)CC)NC(=O)[C@@H]1CC(C)C | 186 (≈ 257 µg/mL) | 13 | 1 | 13 | 1 (≈ 1.38 µg/mL) | 13 | 0.1
4 | CCCCN1C(=O)[C@@H](Cc2ccccc2)NC(=O)[C@H](CC(C)C)NC(=O)[C@H](CCCN)NC(=O)[C@H]([C@@H](C)CC)NC(=O)c2cc(c(C)s2)C2=C(CCC2)c2cc(sc2C)C(=O)[C@H]2CCCN2C(=O)[C@H](CC(C)C)NC(=O)[C@H](CCCN)NC(=O)[C@H]([C@@H](C)CC)NC(=O)[C@@H]1CC(C)C | 93 (≈ 128 µg/mL) | 0.3 | 0.8 | 4 | 12 (≈ 16.6 µg/mL) | 3 | 
5 | CC(C)[C@@H]1NC(=O)[C@H](CCCN)NC(=O)[C@H]([C@H](O)C(C)C)NC(=O)C2=CC3=C4CCCC4=C4C=C(S[C@]4(C)[C@@]3(C)S2)C(=O)[C@H]2CCCN2C(=O)[C@H](C(C)C)NC(=O)[C@H](CCCN)NC(=O)[C@H]([C@H](O)C(C)C)NC(=O)[C@@H]2CCCN2C(=O)[C@@H](Cc2ccccc2)NC1=O | 195 (≈ 256 µg/mL) | 13.3 | 0.5 | 293 | 12 (≈ 15.8 µg/mL) | 160 | 0.8
6 | Cc1sc2cc1C1=C(CCC1)c1cc(sc1C)C(=O)[C@H]1CCCN1C(=O)[C@H](Cc1ccc(O)cc1)NC(=O)[C@H](CCCN)NC(=O)[C@H](C(C)C)NC(=O)[C@@H]1CCCN1C(=O)[C@@H](Cc1ccccc1)NC(=O)[C@H](Cc1ccc(O)cc1)NC(=O)[C@H](CCCN)NC(=O)[C@H](C(C)C)NC2=O | 92 (≈ 127 µg/mL) | 1 | 0.2 | 23 | 4 (≈ 5.52 µg/mL) | 4 | 
7 | Cc1sc2cc1C1=C(CCC1)c1cc(sc1C)C(=O)[C@H]1CCCN1C(=O)[C@H](C(C)C)NC(=O)[C@H](CCCN)NC(=O)[C@H](C(C)C)NC(=O)[C@@H]1CCCN1C(=O)[C@@H](Cc1ccccc1)NC(=O)[C@H](C(C)C)NC(=O)[C@H](CCCN)NC(=O)[C@H]([C@H](O)C(C)C)NC2=O | 100 (≈ 128 µg/mL) | 28 | 2.2 | 25 | 2 (≈ 2.57 µg/mL) | 56 | 0.6
8 | CC(C)[C@@H]1NC(=O)[C@H](CCCN)NC(=O)[C@H]([C@H](O)C(C)C)NC(=O)C2=CC3=C4CCCC4=C4C=C(S[C@]4(C)[C@@]3(C)S2)C(=O)[C@H]2CCCN2C(=O)[C@H](C(C)C)NC(=O)[C@H](CCCN)NC(=O)[C@H](C(C)C)NC(=O)[C@@H]2CCCN2C(=O)[C@@H](Cc2ccccc2)NC1=O | 200 (≈ 257 µg/mL) | 27 | 1.2 | 300 | 13 (≈ 16.7 µg/mL) | 351 | 1.8
9 | CC(C)[C@@H]1NC(=O)C2=CC3=C4CCCC4=C4C=C(S[C@]4(C)[C@@]3(C)S2)C(=O)[C@H]2CCCN2C(=O)[C@H]([C@H](O)C(C)C)NC(=O)[C@H](CCCN)NC(=O)[C@H](C(C)C)NC(=O)[C@@H]2CCCN2C(=O)[C@@H](Cc2ccccc2)NC(=O)[C@H](C(C)C)NC(=O)[C@H](CCCN)NC1=O | 200 (≈ 257 µg/mL) | 8 | 0.7 | 300 | 25 (≈ 32.1 µg/mL) | 200 | 1
10 | CC(C)[C@@H]1NC(=O)[C@H](CCCN)NC(=O)[C@H]([C@H](O)C(C)C)NC(=O)C2=CC3=C4CCCC4=C4C=C(S[C@]4(C)[C@@]3(C)S2)C(=O)[C@H]2CCCN2C(=O)[C@H](C(C)C)NC(=O)[C@H](CCCN)NC(=O)[C@H](C(C)C)NC(=O)[C@H](CCCn2cc(COCc3cn(CCC[C@H]4C(=O)N[C@@H](C(C)C)C(=O)N[C@@H](CCCN)C(=O)N[C@@H](C(C)C)C(=O)N5CCC[C@@H]5C(=O)C5=CC6=C7CCCC7=C7C(=CS[C@]7(C)[C@@]6(C)S5)C(=O)N[C@@H]([C@H](O)C(C)C)C(=O)N[C@@H](CCCN)C(=O)N[C@@H](C(C)C)C(=O)N[C@H](Cc5ccccc5)C(=O)N4C)nn3)nn2)N(C)C(=O)[C@@H](Cc2ccccc2)NC1=O | 96 (≈ 266 µg/mL) | 1.7 | 0.2 | 48 | 6 (≈ 16.6 µg/mL) | 10 | 0.1
11 | Cc1sc2cc1C1=C(CCC1)c1cc(sc1C)C(=O)[C@H]1CCCN1C(=O)[C@H](C(C)C)NC(=O)[C@H](CCCN)NC(=O)[C@H](C(C)C)NC(=O)[C@H](CCCn1cc(COCc3cn(CCC[C@H]4C(=O)N[C@@H](C(C)C)C(=O)N[C@@H](CCCN)C(=O)N[C@@H](C(C)C)C(=O)N5CCC[C@@H]5C(=O)c5cc(c(C)s5)C5=C(CCC5)c5cc(sc5C)C(=O)N[C@@H]([C@H](O)C(C)C)C(=O)N[C@@H](CCCN)C(=O)N[C@@H](C(C)C)C(=O)N[C@H](Cc5ccccc5)C(=O)N4C)nn3)nn1)N(C)C(=O)[C@@H](Cc1ccccc1)NC(=O)[C@H](C(C)C)NC(=O)[C@H](CCCN)NC(=O)[C@H]([C@H](O)C(C)C)NC2=O | 48 (≈ 133 µg/mL) | 0.3 |  | 24 | 3 (≈ 8.32 µg/mL) | 1 | 
12 | Cc1sc2cc1C1=C(CCC1)c1cc(sc1C)C(=O)[C@H]1CCCN1C(=O)[C@H](CC(C)C)NC(=O)[C@H](CCCCN)NC(=O)[C@H](C(C)C)NC(=O)[C@H](CCCCN)NC(=O)[C@H](CC(C)C)NC(=O)[C@@H]1CCCN1C(=O)[C@@H](Cc1ccccc1)NC(=O)[C@H](C(C)C)NC(=O)[C@H](CCCCN)NC(=O)[C@H](CC(C)C)NC(=O)[C@H](CCCCN)NC(=O)[C@H](C(C)C)NC2=O | 36 (≈ 64 µg/mL) | 0.1 | 0.2 | 5 | 9 (≈ 16 µg/mL) | < 1 | 
13 | Cc1sc2cc1C1=C(CCC1)c1cc(sc1C)C(=O)[C@H]1CCCN1C(=O)[C@H](C(C)C)NC(=O)[C@H](CCCN)NC(=O)[C@H](C(C)C)NC(=O)[C@@H]1CCCN1C(=O)[C@@H](Cc1ccccc1)NC(=O)[C@H](C(C)C)NC(=O)[C@H](CCCN)NC(=O)[C@H](CCCn1cc(COCc3cn(CCC[C@@H]4NC(=O)c5cc(c(C)s5)C5=C(CCC5)c5cc(sc5C)C(=O)[C@H]5CCCN5C(=O)[C@H](C(C)C)NC(=O)[C@H](CCCN)NC(=O)[C@H](C(C)C)NC(=O)[C@@H]5CCCN5C(=O)[C@@H](Cc5ccccc5)NC(=O)[C@H](C(C)C)NC(=O)[C@H](CCCN)NC4=O)nn3)nn1)NC2=O | 23 (≈ 61.7 µg/mL) | 1 |  | 23 | 1 (≈ 2.68 µg/mL) | 1 | 
14 | Cc1sc2cc1C1=C(CCC1)c1cc(sc1C)C(=O)[C@H]1CCCN1C(=O)[C@H]([C@H](O)C(C)C)NC(=O)[C@H](CCCN)NC(=O)[C@H](C(C)C)NC(=O)[C@@H]1CCCN1C(=O)[C@@H](Cc1ccccc1)NC(=O)[C@H](C(C)C)NC(=O)[C@H](CCCN)NC(=O)[C@H](C(C)C)NC2=O | 100 (≈ 128 µg/mL) | 25 | 1.3 | 31 | 2 (≈ 2.57 µg/mL) | 39 | 0.4
15 | CC(C)C[C@@H]1NC(=O)[C@H](CCCN)NC(=O)[C@H](C(C)C)NC(=O)[C@@H]2CCCN2C(=O)[C@@H](Cc2ccccc2)NC(=O)[C@H](CC(C)C)NC(=O)[C@H](CCCN)NC(=O)[C@H](C(C)C)NC(=O)[C@@H]2CCCN2C(=O)[C@@H](Cc2ccccc2)NC1=O (cyclo(V[Orn]L[dF]PV[Orn]L[dF]P)) [listing 1 of 2 here] |  |  |  | 3.5 |  | 10.5 | 
16 | CC(C)C[C@@H]1NC(=O)[C@H](CCCN)NC(=O)[C@H](C(C)C)NC(=O)[C@@H]2CCCN2C(=O)[C@@H](Cc2ccccc2)NC(=O)[C@H](CC(C)C)NC(=O)[C@H](CCCN)NC(=O)[C@H](C(C)C)NC(=O)[C@@H]2CCCN2C(=O)[C@@H](Cc2ccccc2)NC1=O (cyclo(V[Orn]L[dF]PV[Orn]L[dF]P)) [listing 2 of 2 here] | 28 (≈ 32 µg/mL) |  |  |  | 1.8 (≈ 2.05 µg/mL) |  | 
